Laboratory results published in ChEMBL document CHEMBL4359823, “Switching on the activity of 1,5-diaryl-pyrrole derivatives against drug-resistant ESKAPE bacteria: Structure-activity relationships and mode of action studies” (Eur J Med Chem, 2019).
Converted amounts (≈) assume the structure as drawn.

How the values were obtained:
Type in all cases: functional
[1] = tested on: Staphylococcus aureus; assay: Antibacterial activity against methicillin-resistant Staphylococcus aureus EMRSA15 measured after overnight incubation by microbroth dilution method
Method in brief: (§1)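 Microbroth dilution: DMSO stocks diluted in water, 2-fold series. Overnight TSB cultures back-diluted to OD 0.01 and mixed 1:1 with compound. Incubated overnight at 37 °C; MIC taken as lowest concentration without visible growth (<0.1 OD600). Run in duplicate; matching DMSO levels checked for effect on growth.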

[2] = tested on: Enterococcus faecalis; assay: Antibacterial activity against vancomycin sensitive Enterococcus faecalis NCTC775 measured after overnight incubation by microbroth dilution method; method in brief: as §1
[3] = tested on: Staphylococcus aureus; assay: Antibacterial activity against methicillin-sensitive Staphylococcus aureus ATCC 9144 measured after overnight incubation by microbroth dilution method; method in brief: as §1
[4] = tested on: Enterococcus faecalis; assay: Antibacterial activity against vancomycin resistant Enterococcus faecalis NCTC12204 measured after overnight incubation by microbroth dilution method; method in brief: as §1
[5] = tested on: Enterococcus faecalis; assay: Antibacterial activity against vancomycin resistant Enterococcus faecalis NCTC12201 measured after overnight incubation by microbroth dilution method; method in brief: as §1
[6] = tested on: Staphylococcus aureus; assay: Antibacterial activity against methicillin-resistant Staphylococcus aureus MRSA252 measured after overnight incubation by microbroth dilution method; method in brief: as §1
[7] = tested on: Klebsiella pneumoniae; assay: Antibacterial activity against Klebsiella pneumoniae NCTC13368 measured after overnight incubation by microbroth dilution method
Method in brief: (§2)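 Microbroth dilution MIC. Compound DMSO stocks were diluted in water as a 2-fold series. Overnight TSB cultures were back-diluted to OD 0.01 and mixed 1:1 with compound. Plates were incubated overnight at 37 °C. MIC was the lowest concentration without visible growth (<0.1 OD600), run in duplicate.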

[8] = tested on: Acinetobacter baumannii; assay: Antibacterial activity against Acinetobacter baumannii AYE measured after overnight incubation by microbroth dilution method; method in brief: as §2
[9] = tested on: Escherichia coli; assay: Antibacterial activity against Escherichia coli NCTC12923 measured after overnight incubation by microbroth dilution method; method in brief: as §2
[10] = tested on: Klebsiella pneumoniae; assay: Antibacterial activity against Klebsiella pneumoniae NCTC13368 measured after overnight incubation in presence of polymyxin B nonapeptide by microbroth dilution method
[11] = tested on: Pseudomonas aeruginosa; assay: Antibacterial activity against Pseudomonas aeruginosa NCTC13437 measured after overnight incubation by microbroth dilution method; method in brief: as §2
[12] = tested on: Staphylococcus aureus; assay: Antibacterial activity against methicillin sensitive Staphylococcus aureus NCTC 6571 measured after overnight incubation by microbroth dilution method; method in brief: as §1
[13] = tested on: Klebsiella pneumoniae; assay: Antibacterial activity against Klebsiella pneumoniae M6 measured after overnight incubation in presence of polymyxin B nonapeptide by microbroth dilution method
[14] = tested on: Klebsiella pneumoniae; assay: Antibacterial activity against Klebsiella pneumoniae M6 measured after overnight incubation by microbroth dilution method; method in brief: as §2
[15] = tested on: Acinetobacter baumannii; assay: Antibacterial activity against Acinetobacter baumannii ATCC 17978 measured after overnight incubation by microbroth dilution method; method in brief: as §2
[16] = tested on: Pseudomonas aeruginosa; assay: Antibacterial activity against Pseudomonas aeruginosa PAO1 measured after overnight incubation by microbroth dilution method; method in brief: as §2
[17] = tested on: Acinetobacter baumannii; assay: Antibacterial activity against Acinetobacter baumannii ATCC 17978 measured after overnight incubation in presence of polymyxin B nonapeptide by microbroth dilution method
[18] = tested on: Staphylococcus aureus; assay: Antibacterial activity against methicillin resistant Staphylococcus aureus NCTC13277 measured after overnight incubation by microbroth dilution method; method in brief: as §1
[19] = tested on: Pseudomonas aeruginosa; assay: Antibacterial activity against Pseudomonas aeruginosa NCTC13437 measured after overnight incubation in presence of polymyxin B nonapeptide by microbroth dilution method
[20] = tested on: Escherichia coli; assay: Antibacterial activity against Escherichia coli NCTC12923 measured after overnight incubation in presence of polymyxin B nonapeptide by microbroth dilution method
[21] = tested on: Staphylococcus aureus; assay: Antibacterial activity against methicillin resistant Staphylococcus aureus NCTC13616 measured after overnight incubation by microbroth dilution method; method in brief: as §1
[22] = tested on: Pseudomonas aeruginosa; assay: Antibacterial activity against Pseudomonas aeruginosa PAO1 measured after overnight incubation in presence of polymyxin B nonapeptide by microbroth dilution method
[23] = tested on: Acinetobacter baumannii; assay: Antibacterial activity against Acinetobacter baumannii AYE measured after overnight incubation in presence of polymyxin B nonapeptide by microbroth dilution method

Row | SMILES | MIC [1] [µg/mL] | MIC [2] [µg/mL] | MIC [3] [µg/mL] | MIC [4] [µg/mL] | MIC [5] [µg/mL] | MIC [6] [µg/mL] | MIC [7] [µg/mL] | MIC [8] [µg/mL] | MIC [9] [µg/mL] | MIC [11] [µg/mL] | MIC [12] [µg/mL] | MIC [14] [µg/mL] | MIC [15] [µg/mL] | MIC [16] [µg/mL] | MIC [18] [µg/mL] | MIC [21] [µg/mL] | other results
1 | Cc1cc(CNCc2ccccc2)c(C)n1-c1ccc(F)cc1 | > 128 | 64 (≈ 208 µM) | > 128 | 32 (≈ 104 µM) | 64 (≈ 208 µM) | 64 (≈ 208 µM) | – | – | – | – | – | – | – | – | – | – | –
2 | Cc1ccc(CNCc2cc(C)n(-c3ccc(Cl)cc3)c2C)cc1 | 64 (≈ 189 µM) | 64 (≈ 189 µM) | 64 (≈ 189 µM) | 32 (≈ 94.4 µM) | 64 (≈ 189 µM) | 64 (≈ 189 µM) | – | – | – | – | – | – | – | – | – | – | –
3 | Cc1cccc(-n2c(C)cc(CN3CCN(C4C5CC6CC(C5)CC4C6)CC3)c2C)c1 (stereo not given) | 64 (≈ 153 µM) | 64 (≈ 153 µM) | 64 (≈ 153 µM) | 64 (≈ 153 µM) | 64 (≈ 153 µM) | 64 (≈ 153 µM) | – | – | – | – | – | – | – | – | – | – | –
4 | Cc1cc(CN2CCN(C3C4CC5CC(C4)CC3C5)CC2)c(C)n1-c1ccc(C(C)C)cc1 (stereo not given) | 32 (≈ 71.8 µM) | 16 (≈ 35.9 µM) | 32 (≈ 71.8 µM) | 8 (≈ 17.9 µM) | 8 (≈ 17.9 µM) | 32 (≈ 71.8 µM) | – | – | – | – | – | – | – | – | – | – | –
5 | Cc1cc(CNCCc2ccccc2)c(C)n1-c1ccc(Cl)cc1 | 32 (≈ 94.4 µM) | 32 (≈ 94.4 µM) | 32 (≈ 94.4 µM) | 8 (≈ 23.6 µM) | 16 (≈ 47.2 µM) | 32 (≈ 94.4 µM) | – | – | – | – | – | – | – | – | – | – | –
6 | Cc1cc(CNCc2ccc(Cl)cc2)c(C)n1-c1ccc(Cl)cc1 | 32 (≈ 89.1 µM) | 32 (≈ 89.1 µM) | 32 (≈ 89.1 µM) | 8 (≈ 22.3 µM) | 16 (≈ 44.5 µM) | 32 (≈ 89.1 µM) | – | – | – | – | – | – | – | – | – | – | –
7 | Cc1c(CNCc2ccccc2)cc(-c2ccc(Cl)cc2)n1-c1ccc(Cl)cc1 | – | 4 (≈ 9.49 µM) | – | – | 4 (≈ 9.49 µM) | – | > 128 | > 128 | > 128 | > 128 | 8 (≈ 19 µM) | > 128 | > 128 | > 128 | 4 (≈ 9.49 µM) | 8 (≈ 19 µM) | MIC [10]: > 128 µg/mL; MIC [13]: 32 µg/mL; MIC [17]: 16 µg/mL; MIC [19]: > 128 µg/mL; MIC [20]: > 128 µg/mL; MIC [22]: > 128 µg/mL; MIC [23]: 16 µg/mL
8 | Cc1cc(CNC2C3CC4CC(C3)CC2C4)c(C)n1-c1ccc(Cl)cc1 (stereo not given) | > 128 | 128 (≈ 347 µM) | 128 (≈ 347 µM) | 64 (≈ 173 µM) | 128 (≈ 347 µM) | 128 (≈ 347 µM) | – | – | – | – | – | – | – | – | – | – | –
9 | Cc1cc(CN2CCN(C3C4CC5CC(C4)CC3C5)CC2)c(C)n1-c1ccccc1F (stereo not given) | 32 (≈ 75.9 µM) | 32 (≈ 75.9 µM) | 32 (≈ 75.9 µM) | 32 (≈ 75.9 µM) | 32 (≈ 75.9 µM) | 32 (≈ 75.9 µM) | – | – | – | – | – | – | – | – | – | – | –
10 | Cc1cc(CNOCc2ccccc2)c(C)n1-c1ccc(F)cc1 | > 64 | > 64 | > 64 | > 64 | > 64 | > 64 | – | – | – | – | – | – | – | – | – | – | –
11 | Cc1c(CNC2CCCCC2)cc(-c2ccc(Cl)cc2)n1-c1ccc(Cl)cc1 | – | 4 (≈ 9.68 µM) | – | 2 (≈ 4.84 µM) | 4 (≈ 9.68 µM) | – | > 128 | 128 (≈ 310 µM) | > 128 | > 128 | 4 (≈ 9.68 µM) | > 128 | 64 (≈ 155 µM) | > 128 | 4 (≈ 9.68 µM) | 4 (≈ 9.68 µM) | MIC [10]: > 128 µg/mL; MIC [13]: 64 µg/mL; MIC [17]: 4 µg/mL; MIC [19]: 32 µg/mL; MIC [22]: > 128 µg/mL; MIC [23]: 8 µg/mL
12 | Cc1cc(CN2CCN(C3CC4CCC3C4)CC2)c(C)n1-c1ccc(Cl)cc1 (stereo not given) | 64 (≈ 161 µM) | 64 (≈ 161 µM) | 64 (≈ 161 µM) | 32 (≈ 80.4 µM) | 32 (≈ 80.4 µM) | 64 (≈ 161 µM) | – | – | – | – | – | – | – | – | – | – | –
13 | Cc1cc(CN2CCN(C3CCCCC3)CC2)c(C)n1-c1ccc(Cl)cc1 | > 128 | 128 (≈ 332 µM) | 128 (≈ 332 µM) | 128 (≈ 332 µM) | 128 (≈ 332 µM) | > 128 | – | – | – | – | – | – | – | – | – | – | –
14 | Cc1c(CNC(C)C)cc(-c2ccc(Cl)cc2)n1-c1ccc(Cl)cc1 | – | 8 (≈ 21.4 µM) | – | 4 (≈ 10.7 µM) | 8 (≈ 21.4 µM) | – | > 128 | 64 (≈ 171 µM) | 32 to 128 (≈ 85.7 to 343 µM) | > 128 | 8 (≈ 21.4 µM) | > 128 | 32 (≈ 85.7 µM) | > 128 | 8 to 16 (≈ 21.4 to 42.9 µM) | 8 (≈ 21.4 µM) | –
15 | Cc1c(CNCCCCCCCCNC(=N)N)cc(-c2ccc(Cl)cc2)n1-c1ccc(Cl)cc1 | – | 8 (≈ 16 µM) | – | 4 (≈ 7.99 µM) | 8 (≈ 16 µM) | – | 32 (≈ 63.9 µM) | 32 (≈ 63.9 µM) | 8 (≈ 16 µM) | 64 (≈ 128 µM) | 4 (≈ 7.99 µM) | 16 (≈ 32 µM) | 8 (≈ 16 µM) | 128 (≈ 256 µM) | 4 (≈ 7.99 µM) | 4 (≈ 7.99 µM) | –
16 | Cc1c(CNC2CCCCC2)cc(-c2ccc(F)cc2)n1-c1ccc(Cl)cc1 | – | 8 (≈ 20.2 µM) | – | 4 (≈ 10.1 µM) | 4 (≈ 10.1 µM) | – | > 128 | 128 (≈ 322 µM) | > 128 | > 128 | 8 (≈ 20.2 µM) | > 128 | 128 (≈ 322 µM) | > 128 | 8 (≈ 20.2 µM) | 8 (≈ 20.2 µM) | –
17 | Cc1cc(CN2CCN(C3C4CC5CC(C4)CC3C5)CC2)c(C)n1-c1ccc(Cl)cc1 (stereo not given) | 32 (≈ 73 µM) | 16 (≈ 36.5 µM) | 16 (≈ 36.5 µM) | 16 (≈ 36.5 µM) | 16 (≈ 36.5 µM) | 32 (≈ 73 µM) | – | – | – | – | – | – | – | – | – | – | –
18 | Cc1c(CNCC2CCCCC2)cc(-c2ccc(Cl)cc2)n1-c1ccc(Cl)cc1 | – | 2 (≈ 4.68 µM) | – | 2 (≈ 4.68 µM) | 4 (≈ 9.36 µM) | – | > 128 | > 128 | > 128 | > 128 | 4 (≈ 9.36 µM) | > 128 | > 128 | > 128 | 4 (≈ 9.36 µM) | 4 (≈ 9.36 µM) | –
19 | Cc1c(CNCCNc2ccccc2)cc(-c2ccc(Cl)cc2)n1-c1ccc(Cl)cc1 | – | 4 (≈ 8.88 µM) | – | 4 to 8 (≈ 8.88 to 17.8 µM) | 4 (≈ 8.88 µM) | – | > 128 | > 128 | > 128 | > 128 | 4 to 8 (≈ 8.88 to 17.8 µM) | > 128 | > 128 | > 128 | 4 to 8 (≈ 8.88 to 17.8 µM) | 4 to 8 (≈ 8.88 to 17.8 µM) | –
